37 compounds from PubChem BioAssay AID624316 (Broad Institute, 2012) can be followed below.

Activity calls are given as the source filed them.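 How the source made its calls: active means compounds lowering reporter light with a fitted AC50 at or below twice their top valid dose; inconclusive means flat partial inhibition or an unreliable curve fit; inactive means the rest.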

The assay concerns SK-MEL-5 TRPM1 promoter luciferase reporter, 24 h. Briefly: decrease of TRPM1 reporter luminescence in SK-MEL-5 – cell-based, dry powder samples, set 4, MITF inhibitor project, dose response (AID 624316). In a few lines:
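Test system: SK-MEL-5 melanoma line stably carrying TRPM1 promoter–luciferase reporter; buffer or medium: DMEM without phenol red plus 10% FBS; dosing: compounds pinned into wells as DMSO solutions; timing: 24 h compound treatment at 37 °C; measured by: SteadyGlo luciferase luminescence; benchmarks: parthenolide as positive control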
By AC50 is commonly meant the midpoint of the concentration-response curve, whichever way the signal moves. Take `COc1ccc(C(=O)NC2=C(c3ccc(OC(F)(F)F)cc3)C(=O)c3ccccc3C2=O)cc1`: the AC50 is 35.5 µM.

As to `COc1ccc(C2=C(NC(=O)c3ccc(Cl)cc3)C(=O)c3ccccc3C2=O)cc1`, the AC50 was 16.4 µM.

For `COc1ccc(C(=O)NC2=C(c3ccc(OC)cc3)C(=O)c3ccccc3C2=O)cc1`, the AC50 is 8.59 µM.

In the case of `Cc1ccc(C(=O)NC2=C(c3ccccc3)C(=O)c3ccccc3C2=O)o1`, the AC50 is 4.8 µM.

In the case of `C=CCNC1=C(NS(=O)(=O)c2cccs2)C(=O)c2ccccc2C1=O`, the half-maximal activity concentration (AC50) is 12 µM.

Consider `O=C1C(NS(=O)(=O)c2ccccc2)=C(N2CCOCC2)C(=O)c2ccccc21`, for which the AC50 is 18.5 µM.

With `CCN1CCN(C2=C(NS(=O)(=O)c3ccc(Br)s3)C(=O)c3ccccc3C2=O)CC1`, the concentration at half-maximal activity (AC50) was 4.1 µM.

For `CC(=O)N(C)C1=C(N2CCN(C)CC2)C(=O)c2ccccc2C1=O`, the AC50 was 0.372 µM.

With `COc1ccc(C2=C(NC(=O)c3ccccc3Cl)C(=O)c3ccccc3C2=O)cc1`, the AC50 is 6.21 µM.

For `C=CCNC1=C(NCCCN(CC)CC)C(=O)c2ccccc2C1=O`, the AC50 is 3.12 µM.

For `C=CCNC1=C(Nc2ccccc2)C(=O)c2ccccc2C1=O`, the half-maximal activity concentration (AC50) is 12.4 µM.

Regarding `Cc1nc2ccccc2n1/N=C/c1ccc([N+](=O)[O-])s1`, the AC50 is 1.86 µM.

Regarding `O=C1C(NS(=O)(=O)c2ccc(Br)s2)=C(N2CCOCC2)C(=O)c2ccccc21`, the concentration at half-maximal activity (AC50) is 19.9 µM.

On to `O=C(CNc1cccc2ccccc12)N/N=C/c1ccc([N+](=O)[O-])o1`, for which the concentration at half-maximal activity (AC50) was 1.67 µM.

For the compound `CN1CCN(C2=C(NS(=O)(=O)c3ccc(Br)s3)C(=O)c3ccccc3C2=O)CC1`, the concentration at half-maximal activity (AC50) was 2.57 µM.

Consider `CN1CCN(C2=C(NS(=O)(=O)c3cccs3)C(=O)c3ccccc3C2=O)CC1`, for which the half-maximal activity concentration (AC50) is 2.06 µM.

As for `CN1CCN(C2=C(NC(=O)c3ccc(Br)cc3)C(=O)c3ccccc3C2=O)CC1`, the AC50 was 0.921 µM.

For `CC(=O)NC1=C(c2ccc(Cl)cc2)C(=O)c2ccccc2C1=O`, the half-maximal activity concentration (AC50) is 5.17 µM.

Turning to `COc1ccc(S(=O)(=O)N(C(C)=O)c2ccc(OC(C)=O)c3ccccc23)cc1[N+](=O)[O-]`, the concentration at half-maximal activity (AC50) is 6.67 µM.

For `O=C1C(Nc2ccccc2)=C(N2CCSCC2)C(=O)c2ccccc21`, the AC50 was 7.75 µM.

Consider `C=CCNC1=C(N2CCN(CC)CC2)C(=O)c2ccccc2C1=O`, for which the AC50 was 4.12 µM.

Take `O=C1C(Nc2ccccc2)=C(N2CCCCC2)C(=O)c2ccccc21`: the AC50 was 2.78 µM.

Turning to `O=C1C(NS(=O)(=O)c2ccc(Br)cc2)=C(c2ccccc2)C(=O)c2ccccc21`, the AC50 was 24 µM.

Turning to `O=C1C(NS(=O)(=O)c2ccc(Br)cc2)=C(N2CCCCC2)C(=O)c2ccccc21`, the half-maximal activity concentration (AC50) was 14.2 µM.

Turning to `O=C(NC1=C(c2ccccc2)C(=O)c2ccccc2C1=O)c1ccccc1`, the half-maximal activity concentration (AC50) is 6.77 µM.

For `O=C(NC1=C(c2ccc(Oc3ccccc3)cc2)C(=O)c2ccccc2C1=O)c1ccccc1`, the AC50 was > 70 µM (inactive).

On to `CC(=O)N(C)C1=C(N2CCCCC2)C(=O)c2ccccc2C1=O`, for which the AC50 was 0.7 µM.

Take `O=C(NC1=C(Cl)C(=O)c2ccccc2C1=O)c1ccccc1`: the AC50 is 0.854 µM.

For `C=CCNC1=C(NC(=O)c2ccccc2)C(=O)c2ccccc2C1=O`, the concentration at half-maximal activity (AC50) is 11.7 µM.

As for `CCN1CCN(C2=C(NC(=O)c3ccc(Br)cc3)C(=O)c3ccccc3C2=O)CC1`, the AC50 was 0.566 µM.

As for `O=C(NC1=C(c2ccccc2)C(=O)c2ccccc2C1=O)c1ccc(Br)cc1`, the AC50 was 12.3 µM.

For `O=C1C(Nc2ccccc2)=C(N2CCN(c3ccccc3)CC2)C(=O)c2ccccc21`, the concentration at half-maximal activity (AC50) was 8.06 µM.

`O=C1C(NS(=O)(=O)c2ccc(Br)cc2)=C(N2CCOCC2)C(=O)c2ccccc21`: the half-maximal activity concentration (AC50) was 6.87 µM.

Regarding `NC1=C(c2ccccc2)C(=O)c2ccccc2C1=O`, the AC50 was 7.61 µM.

Regarding `COc1ccc(C2=C(NC(=O)c3cccc(OC)c3)C(=O)c3ccccc3C2=O)cc1`, the half-maximal activity concentration (AC50) is 11.4 µM.

Consider `CCN1c2ccccc2NC2N=C(OC)C(c3ccccc3)C21` (configuration not stated), for which the AC50 was 2.5 µM.

With `O=C(NC1=C(c2ccc(OC(F)(F)F)cc2)C(=O)c2ccccc2C1=O)c1ccccc1F`, the concentration at half-maximal activity (AC50) is 17.1 µM.
